Reference: ChEMBL document CHEMBL1221219, “Selective blockade of 2-arachidonoylglycerol hydrolysis produces cannabinoid behavioral effects” (Nat Chem Biol, 2009)
Active and inactive are the calls of the source. The rule behind the calls is not given here.

Key:
[1] = test system: Mus musculus; test: Inhibition of MAGL in intraperitoneally dosed C57B1/6J mouse brain membrane assessed as increase in 2-AG level after 4 hrs relative to control; format: functional, organism-based
In short: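 Male C57Bl/6J mice dosed i.p. in 4:1 v/v PEG300:Tween80, with vehicle controls; killed at set times (0.5-24 h, or 4 h). Brain membrane 2-AG hydrolysis measured by LC-MS substrate assay, and brain 2-AG measured by lipid LC-MS, relative to vehicle.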

[2] = test system: Mus musculus; test: Inhibition of APT2 in C57B1/6J mouse brain membrane at 16 mg/kg, ip after 4 hrs by competitive activity-based protein profiling-MudPIT method; format: functional, organism-based; set-up: dose 16 mg/kg
In short: (§1)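 Mice were dosed 16 mg kg^-1 i.p. or vehicle and killed at 4 h. Brain membrane proteomes were labelled with FP-biotin, avidin-enriched, trypsin-digested on bead, analysed by multidimensional LC-MS and identified by SEQUEST.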

[3] = test system: Mus musculus; test: Inhibition of FAAH in C57B1/6J mouse brain membrane assessed as elevated level of N-acylethanolamine at 10 mg/kg, ip by competitive activity-based protein profiling method; format: functional, organism-based; set-up: dose 10 mg/kg
[4] = test system: Mus musculus; test: Inhibition of ABHD12 in C57B1/6J mouse brain membrane at 16 mg/kg, ip after 4 hrs by competitive activity-based protein profiling-MudPIT method; format: functional, organism-based; set-up: dose 16 mg/kg; in short: as §1
[5] = test system: Mus musculus; test: Change in oleic acid in intraperitoneally dosed C57B1/6J mouse brain by LC-MS; format: functional, organism-based
In short: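 Male C57Bl/6J mice given 4, 8, 16 or 40 mg kg^-1 i.p. in 4:1 PEG300:Tween80 at 4 μl g^-1, or vehicle, and killed after 4 h. Whole-brain lipids were quantified by LC-MS.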

[6] = test system: Mus musculus; test: Inhibition of ACOT2 in C57B1/6J mouse brain membrane at 16 mg/kg, ip after 4 hrs by competitive activity-based protein profiling-MudPIT method; format: functional, organism-based; set-up: dose 16 mg/kg; in short: as §1
[7] = test system: Mus musculus; test: Inhibition of FAAH in orally dosed C57B1/6J mouse brain membrane after 4 hrs; format: functional, organism-based
In short: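 Oral dosing used male C57Bl/6J mice (6-8 weeks) given inhibitor in PEG300 vehicle at 4 ul g^-1, handled as for i.p. dosing. Brains were taken 4 h later for analysis of brain membrane hydrolase activity.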

[8] = test system: Mus musculus; test: Inhibition of TPP2 in C57B1/6J mouse brain membrane at 16 mg/kg, ip after 4 hrs by competitive activity-based protein profiling-MudPIT method; format: functional, organism-based; set-up: dose 16 mg/kg
In short: (§2)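 After i.p. dosing in 4:1 PEG300:Tween80, male C57Bl/6J mice were killed at 4 h. Brain membrane proteomes from treated and vehicle mice were labelled with FP-biotin. Labelled proteins were enriched on avidin, digested on-bead with trypsin and analysed by multidimensional LC-MS. Proteins were identified by SEQUEST, and dosed samples were compared with vehicle.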

[9] = test system: Mus musculus; test: Antinociceptive activity against formalin-induced pain in C57B1/6J mouse assessed as paw lifting or licking during late phase (20-40 mins) at 40 m/kg, po administered 2 hrs before formalin challenge pretreated with rimonabant; format: functional, organism-based
[10] = test system: Mus musculus; test: Inhibition of FAM108A1 in C57B1/6J mouse brain membrane at 16 mg/kg, ip after 4 hrs by competitive activity-based protein profiling-MudPIT method; format: functional, organism-based; set-up: dose 16 mg/kg; in short: as §2
[11] = test system: Mus musculus; test: Change in anandamide level in C57B1/6J mouse brain at 16 mg/kg, ip by LC-MS; format: functional, organism-based; set-up: dose 16 mg/kg
In short: (§3)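 Mice received 16 mg kg^-1 i.p. in 4:1 PEG300:Tween80 and were killed at 0.5, 1, 2, 4, 8 and 24 h. Brain lipids, including N-acylethanolamines, MAGs, free fatty acids and arachidonic acid, were measured by LC-MS.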

[12] = molecular target: Cannabinoid receptor 2 (Homo sapiens) (UniProt P34972); test: Displacement of [3H]CP-55940 from CB2 expressed in CHO cells after 90 mins by liquid scintillation; format: cell-based
Sequence of Cannabinoid receptor 2 (Homo sapiens) (P34972 whole entry): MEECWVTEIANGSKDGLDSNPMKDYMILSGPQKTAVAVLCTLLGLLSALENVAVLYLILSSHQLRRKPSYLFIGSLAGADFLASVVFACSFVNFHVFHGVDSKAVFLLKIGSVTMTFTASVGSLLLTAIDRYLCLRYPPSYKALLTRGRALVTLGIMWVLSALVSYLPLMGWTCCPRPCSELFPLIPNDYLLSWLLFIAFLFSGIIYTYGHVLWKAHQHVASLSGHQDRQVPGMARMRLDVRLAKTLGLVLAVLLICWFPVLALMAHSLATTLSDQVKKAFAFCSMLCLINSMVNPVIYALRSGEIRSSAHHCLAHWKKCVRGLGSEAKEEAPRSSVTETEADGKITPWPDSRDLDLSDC

[13] = test system: Mus musculus; test: Induction of hypothermia in C57B1/6J mouse at 16 mg/kg, ip; format: functional, organism-based; set-up: dose 16 mg/kg
In short: (§4)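 Male C57Bl/6J mice, 6-8 weeks, 20-26 g, given 16 mg kg^-1 i.p. in 4:1 v/v PEG300:Tween80 at 4 μl g^-1; vehicle controls received PEG300:Tween80 alone. Cannabinoid effects were scored in the tetrad test.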

[14] = test system: Mus musculus; test: Change in free fatty acid level in C57B1/6J mouse brain at 16 mg/kg, ip by LC-MS; format: functional, organism-based; set-up: dose 16 mg/kg; in short: as §3
[15] = test system: Mus musculus; test: Induction of hypothermia in CB1 receptor deficient C57B1/6J mouse at 16 mg/kg, ip; format: functional, organism-based; set-up: dose 16 mg/kg; in short: as §4
[16] = test system: Mus musculus; test: Inhibition of PAFAH-1Bb in C57B1/6J mouse brain membrane at 16 mg/kg, ip after 4 hrs by competitive activity-based protein profiling-MudPIT method; format: functional, organism-based; set-up: dose 16 mg/kg; in short: as §2
[17] = test system: Mus musculus; test: Inhibition of BAT5 in C57B1/6J mouse brain membrane at 16 mg/kg, ip after 4 hrs by competitive activity-based protein profiling-MudPIT method; format: functional, organism-based; set-up: dose 16 mg/kg; in short: as §1
[18] = test system: Mus musculus; test: Antinociceptive activity against formalin-induced pain in C57B1/6J mouse assessed as paw lifting or licking during early phase (0 to 10 mins) at 40 m/kg, po administered 2 hrs before formalin challenge; format: functional, organism-based
[19] = test system: Mus musculus; test: Inhibition of RBBP9 in C57B1/6J mouse brain membrane at 16 mg/kg, ip after 4 hrs by competitive activity-based protein profiling-MudPIT method; format: functional, organism-based; set-up: dose 16 mg/kg; in short: as §2
[20] = test system: Mus musculus; test: Inhibition of AARE in C57B1/6J mouse brain membrane at 16 mg/kg, ip after 4 hrs by competitive activity-based protein profiling-MudPIT method; format: functional, organism-based; set-up: dose 16 mg/kg; in short: as §1
[21] = test system: Mus musculus; test: Inhibition of PREPL in C57B1/6J mouse brain membrane at 16 mg/kg, ip after 4 hrs by competitive activity-based protein profiling-MudPIT method; format: functional, organism-based; set-up: dose 16 mg/kg; in short: as §2
[22] = test system: Mus musculus; test: Change in N-acylethanolamine level in C57B1/6J mouse brain at 16 mg/kg, ip by LC-MS; format: functional, organism-based; set-up: dose 16 mg/kg; in short: as §3
[23] = test system: Mus musculus; test: Effect on interstitial level of AEA in C57B1/6 mouse nucleus accumbens at 10 mg/kg, ip by following neuronal depolarization by microdialysis; format: functional, organism-based; set-up: dose 10 mg/kg
In short: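 In vivo microdialysis from nucleus accumbens of C57Bl/6 mice after 10 mg kg^-1 i.p. Drug was given 1 h before neuronal depolarization, and interstitial AEA and 2-AG were measured in the dialysate.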

[24] = test system: Mus musculus; test: Inhibition of PPME1 in C57B1/6J mouse brain membrane at 16 mg/kg, ip after 4 hrs by competitive activity-based protein profiling-MudPIT method; format: functional, organism-based; set-up: dose 16 mg/kg; in short: as §2

O=C(Oc1ccc([N+](=O)[O-])cc1)N1CCC(C(O)(c2ccc3c(c2)OCO3)c2ccc3c(c2)OCO3)CC1
inhibition [1]: Dose-dependent effect
inhibition [2]: inactive
inhibition [3]: Active
inhibition [4]: inactive
Activity [5]: inactive
inhibition [6]: inactive
inhibition [7]: Active
inhibition [8]: inactive
Activity [9]: inactive
inhibition [10]: inactive
Activity [11]: inactive
Activity [12]: inactive
Activity [13]: Active
Activity [14]: inactive
Activity [15]: inactive
inhibition [16]: inactive
inhibition [17]: inactive
Activity [18]: Active
inhibition [19]: inactive
inhibition [20]: inactive
inhibition [21]: inactive
Activity [22]: inactive
Activity [23]: inactive
inhibition [24]: inactive
